PMC3080470 (Biopharmaceutics & drug disposition, 2011)
Like-named read-outs stand apart in the source and are kept apart here. Marks after values point to notes of the source that are not given here. Numbered stars: 1 amine (or outer) side, 2 acyl side, 3 side chain; on linkers, the order of the positions; unused ones are H or OH. Bridge positions count the residues as written; N and C are the ends. Square brackets hold non-standard residues; d marks the D form. Peptide text beside a SMILES is read from it. * marks the point of attachment. hTyr(3S-OH,4S-OH,3'-OSO3H) = N[C@H](C(=O)O)[C@H](O)[C@@H](O)c1ccc(O)c(OS(=O)(=O)O)c1; Orn(4R-OH,5R-OH) = O=C([C@H](C[C@@H](O)[C@@H](O)N[*:3])N[*:1])[*:2]; Pro(3S-OH,4S-Me) = C[C@H]1CN[C@H](C(=O)O)[C@H]1O; X1 = CCCCCOc1ccc(-c2cc(-c3ccc(C(=O)*)cc3)no2)cc1; Gln(3R-OH) = NC(=O)C[C@@H](O)[C@H](N)C(=O)O; Hyp = O=C(O)[C@@H]1C[C@@H](O)CN1

Columns and labels:
[1] = cited from earlier work
[2] = adult; well-stirred model, fu 0.004, QH 21 ml/min/kg; ref Yanni et al. [8]; cited from earlier work
[3] = Micafungin serum fraction unbound by equilibrium dialysis; format: in vitro ADME; settings: human, pH 7.4
Outline: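 Serum from neonates (23–40 wk gestation, postnatal 1–52 days, 0.6–3.5 kg; n=6) or adults (n=6) spiked with 10 μM test compound. Dialysed against an equal volume of 100 mM sodium phosphate, pH 7.4, for 4.5 hr at 37°C with 100 rpm shaking. Both sides quantified by HPLC-fluorescence (ex 273/em 464 nm) with diclofenac internal standard and matrix-matched calibration. fu = buffer/serum concentration.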

[4] = cited from earlier work; remark: listed apart in the source
[5] = system: sandwich-cultured human hepatocytes; settings: cited from earlier work
[6] = human adult, ref Yanni et al. [8]

Row | Compound | Observed Biliary Cl [1, 6] | Observed Plasma Cl [1, 6] | Observed Plasma Cl ([1]; human neonate, ref Heresi et al. [5]) | share of plasma clearance that occurs via biliary elimination of the parent drug ([1]; pharmacokinetic studies with 14C-micafungin) | Calculated Biliary Cl [2] | Calculated Plasma Cl [2] | fraction unbound at 4.5 hr, 10 μM ([3]; serum from adults) | fraction unbound at 4.5 hr, 10 μM ([3]; serum from neonates) | plasma protein binding ([4]; in humans and animals) | binding to plasma proteins ([4]; stated in abstract, no reference given) | Intrinsic Biliary Cl ([5]; adult, sandwich-cultured human hepatocytes, B-CLEAR, ref Yanni et al. [8]) | Intrinsic Accumulation Cl ([5]; adult, sandwich-cultured human hepatocytes, ref Yanni et al. [8]) | In vitro intrinsic accumulation Cl ([5]; sandwich-cultured human hepatocytes from adult liver donors, no albumin) | clearance in neonates (< 3 months) compared to older children (2-11y) ([1]; human) | unbound fraction in blood [4]
1 | CCCCCOc1ccc(-c2cc(-c3ccc(C(=O)N[C@H]4C[C@@H](O)[C@@H](O)NC(=O)[C@@H]5[C@@H](O)[C@@H](C)CN5C(=O)[C@H]([C@H](O)CC(N)=O)NC(=O)[C@H]([C@H](O)[C@@H](O)c5ccc(O)c(OS(=O)(=O)O)c5)NC(=O)[C@@H]5C[C@@H](O)CN5C(=O)[C@H]([C@@H](C)O)NC4=O)cc3)no2)cc1 [Micafungin] (X1-[Orn(4R-OH,5R-OH)]T[Hyp][hTyr(3S-OH,4S-OH,3'-OSO3H)][Gln(3R-OH)][Pro(3S-OH,4S-Me)]; lactam 1-C) | 0.160 mL/min/kg | 0.229 mL/min/kg | 0.622 ^# ml/min/kg | approximately 90% | 0.101 ± 0.062 mL/min/kg | 0.175 ± 0.012 mL/min/kg | 0.004 | 0.033 | > 99% | > 99.5% | 14 ± 9 µL/min/mg | 24 ± 2 µL/min/mg | 23.5 ± 1.6 µL/min/mg |  | 
2 | Caspofungin |  |  |  |  |  |  |  |  |  |  |  |  |  | significantly lower | about 3.5%
